SUMO1-SIM PPI – alters human SUMO1 binding to SIM partners. SUMO1 binding to a labelled peptide, TR-FRET, 1 h. inhibition, % at 20 µM. 360,000 compounds, 0.33% hits; in the data active = inhibition above about 37%
Target sequence (P63165 whole entry, looked up): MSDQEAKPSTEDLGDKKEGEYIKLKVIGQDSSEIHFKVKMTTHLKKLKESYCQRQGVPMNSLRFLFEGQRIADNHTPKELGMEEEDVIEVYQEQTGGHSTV
LMPTP inh – LMPTP (human) inhibition; recombinant LMPTP-A, OMFP fluorogenic substrate, fluorescence intensity; inhibition, % at 20 µM; 360,000 compounds, 0.22% hits; AID 651560;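 active = compounds that cut the enzyme signal by at least half of the control window in the single-dose screen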;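 note: plate controls were DMSO wells with enzyme plus substrate for no effect and substrate without enzyme for full effect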
Target sequence (P24666 whole entry, looked up): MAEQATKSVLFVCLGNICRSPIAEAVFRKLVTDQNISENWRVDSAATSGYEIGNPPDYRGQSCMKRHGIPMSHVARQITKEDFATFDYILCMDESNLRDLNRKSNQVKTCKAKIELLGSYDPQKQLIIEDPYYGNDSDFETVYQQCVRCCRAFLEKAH
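Assay system: LMPTP-A enzyme. Input: 0.625 nM LMPTP-A final. Probe or stimulus: 400 µM OMFP. Compound dosing: single 20 µM dose. Schedule: 50 min dark incubation at room temperature. Detection: fluorescence intensity of OMFP turnover product. Read-out: percent inhibition versus substrate-only and uninhibited controls. Benchmarks: no-enzyme low control, uninhibited high control.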
DNMT1 inh – inhibitors of human DNMT1; P26358; DNMT1 molecular beacon, Hinp1I cleavage, fluorescence; inhibition (reported as % activation of signal), % at 10 µM; 360,000 compounds, 0.83% hits; AID 588458; in the data active = inhibition above about 50%
Scp1 inh – blocks human Scp-1 phosphatase activity | Recombinant Scp1, phosphopeptide, malachite green phosphate absorbance | inhibition, % at 20 µM | 340,000 compounds, 0.88% hits;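 active = inhibition above about 50% at 20 µM, limit read from the data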;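 note: plate controls were DMSO wells with enzyme for no effect and wells lacking enzyme for full effect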
Target sequence (Q9GZU7 76-261 limits assumed): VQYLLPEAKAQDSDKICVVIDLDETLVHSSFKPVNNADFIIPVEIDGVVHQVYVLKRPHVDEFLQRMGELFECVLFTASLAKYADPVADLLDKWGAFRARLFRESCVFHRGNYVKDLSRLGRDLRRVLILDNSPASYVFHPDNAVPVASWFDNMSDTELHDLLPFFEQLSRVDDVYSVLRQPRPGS
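Incubation: 45 min enzyme reaction at room temperature / System: truncated SCP-1 phosphatase (76-261aa) / Reagent: Phospho 17-mer peptide substrate / Buffer or medium: Acidic Tris acetate buffer with magnesium and detergent / Signal: absorbance at 630 nm / Doses: one concentration, 20 µM, with 1.0% DMSO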
STEP inh – inhibitors of human striatal-enriched phosphatase STEP; P54829; recombinant STEP, OMFP fluorogenic substrate, fluorescence; inhibition, % at 20 µM; 360,000 compounds, 0.25% hits;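 active = inhibition at 20 µM, scaled per plate between control wells, above about 37%, limit read from the data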;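 note: 0% = DMSO with enzyme and substrate and 100% = substrate only without enzyme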
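Measure: Control-normalized % inhibition with plate pattern correction | Test system: STEP phosphatase, cell-free reaction | Medium: pH 6.0 Bis-Tris with DTT and Tween 20 | Technique: Fluorescence, 480/540 nm | Times: Reaction 20 min, ambient temperature | Doses: Single compound dose of 20 µM, 1% DMSO final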
DNMT1 interf DR – counter-screen for DNMT1 inhibitors: spectral interference, dose response; molecular beacon fluorescence; shares compounds with DNMT1 inh; AID 602382; IC50, µM; 200 tested, under 10 active; call rule not given here
DNMT1 inh conf – confirmation of human DNMT1 inhibitors; inhibition, % at 10 µM; shares compounds with DNMT1 inh; 2,300 compounds, 8% hits; DNMT1 molecular beacon HinP1I cleavage, fluorescence;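 active = average inhibition of at least 30% in the single-concentration confirmation test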
Beacon interf – beacon fluorescence artifact counter-screen. 2,300 compounds, 1% hits. AID 602387. DNMT1 molecular beacon spectral interference counterscreen, fluorescence 485/520. shares compounds with DNMT1 inh. activation (fluorescence interference), % at 10 µM;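 active = activation of at least 30% at 10 µM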;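 note: DNMT1 catalytic domain with a HinP1I cleavage step and a FAM/dabcyl DNA beacon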
An asterisk follows results filed as active. Most compounds without a hit are left out; they make up all but 1.7% or so of the library.

For CC(=O)[C@@]1(O)CC[C@H]2[C@@H]3C[C@H](C)C4=CC(=O)C=C[C@]4(C)[C@@]3(F)[C@@H](O)C[C@@]21C the results were SUMO1-SIM PPI -3, LMPTP inh -2, DNMT1 inh 80*, Scp1 inh -6, STEP inh 0, DNMT1 inh conf 4 and Beacon interf 5.
Screening N#Cc1c(Cl)nc(N/N=C/c2ccccc2)c(Cl)c1Cl returned SUMO1-SIM PPI -1, LMPTP inh -1, DNMT1 inh 1, Scp1 inh -7 and STEP inh -3.
Cn1ncc2c(=S)nc(Cl)[nH]c21 was read as SUMO1-SIM PPI 9, LMPTP inh 16, DNMT1 inh 11, Scp1 inh 13 and STEP inh 1.
`O=C1NC(=S)N/C1=C/c1cc2c(cc1[N+](=O)[O-])OCO2` gave SUMO1-SIM PPI 55*, LMPTP inh -1, DNMT1 inh 60*, Scp1 inh 2, STEP inh 3, DNMT1 interf DR >99, DNMT1 inh conf 30* and Beacon interf -12.
COc1ccc(N(CC(=O)NCc2ccco2)S(=O)(=O)c2ccc(C)cc2)cc1OC was read as SUMO1-SIM PPI 5, LMPTP inh 0, DNMT1 inh 2, Scp1 inh 3 and STEP inh 0.
For Brc1ccc(C2=Nn3c(nnc3-c3cccnc3)SC2)s1 the results were SUMO1-SIM PPI -8, LMPTP inh 38, DNMT1 inh 62*, Scp1 inh 4, STEP inh 36, DNMT1 inh conf 0 and Beacon interf -5.
Screening COc1ccc(CCn2c(-c3ccc(F)cc3)nc3c(c(=O)c4ccccc4n3C)c2=O)cc1OC returned SUMO1-SIM PPI -28, LMPTP inh 3, DNMT1 inh 31, Scp1 inh -15 and STEP inh 5.
`Nc1c(C(=O)NCc2ccccc2)nnn1Cc1ccc(F)cc1` gave SUMO1-SIM PPI 4, LMPTP inh 1, DNMT1 inh 50*, Scp1 inh -16, STEP inh 4, DNMT1 inh conf 4 and Beacon interf 6.
`O=C(c1cc(=O)c2ccccc2o1)N1CCCc2ccccc21` gave SUMO1-SIM PPI -3, LMPTP inh 0, DNMT1 inh 84*, Scp1 inh -7, STEP inh -2, DNMT1 inh conf 4 and Beacon interf 5.
Screening O=C1CCCC2=C1C(c1ccco1)Nc1ccc3ccccc3c12 (stereo unspecified) returned SUMO1-SIM PPI 15, LMPTP inh 12, DNMT1 inh 103*, Scp1 inh 74*, STEP inh 4, DNMT1 interf DR >99, DNMT1 inh conf 50* and Beacon interf -5.
Screening COc1ccc(/C=C/C(=O)C(C)(C)C)cc1OC returned SUMO1-SIM PPI -12, LMPTP inh -1, DNMT1 inh 50*, Scp1 inh -8, STEP inh 0, DNMT1 inh conf 4 and Beacon interf 4.
For Clc1ccc(CN2C3=NCCCN3c3ccccc32)c(Cl)c1 the results were SUMO1-SIM PPI 0, LMPTP inh 1, DNMT1 inh 2, Scp1 inh -8 and STEP inh -2.
For C[C@H](O)[C@@H]1C(=O)N2CCc3ccc(-c4ccccc4)cc3[C@@H]2C[C@@H]1N(C)C(=O)c1ccco1 the results were SUMO1-SIM PPI 5, LMPTP inh -1, DNMT1 inh 1 and STEP inh -2.
`CC1CCN(C(=O)COC(=O)CCC(=O)c2ccc(Cl)cc2)CC1` gave SUMO1-SIM PPI 3, LMPTP inh 0, DNMT1 inh -4, Scp1 inh -7 and STEP inh 1.
`CCOc1nc(NC(=O)NC(=O)c2ccccc2)nc(-c2ccccc2)n1` gave SUMO1-SIM PPI 3, LMPTP inh 0, DNMT1 inh 73*, Scp1 inh 1, STEP inh -10, DNMT1 inh conf 0 and Beacon interf -5.
For O=C(O)c1cccc(S(=O)(=O)NCc2cccs2)c1 the results were SUMO1-SIM PPI 27, LMPTP inh -1, DNMT1 inh 7, Scp1 inh -7 and STEP inh 0.
For O=C(Nc1ccc2ccccc2c1)C(c1ccccc1F)n1c(=O)c(-c2cc3ccccc3[nH]2)nc2ccccc21 (stereo unspecified) the results were SUMO1-SIM PPI -5 and LMPTP inh 2.
CCc1ccc(/C=N/N2CCN(c3ccccn3)CC2)cc1 was read as SUMO1-SIM PPI -1, LMPTP inh 3, DNMT1 inh 75*, Scp1 inh -11, STEP inh 4, DNMT1 inh conf 2 and Beacon interf 3.
`O=C1NC(=S)S/C1=C/c1ccc(OC(=O)c2ccco2)cc1` gave SUMO1-SIM PPI 0, LMPTP inh -7, DNMT1 inh 3, Scp1 inh -7 and STEP inh -2.
CC1CCCCN1CCNC(=O)c1ccc2c(c1)N(Cc1cccc(Cl)c1)C(=O)c1ccccc1S2(=O)=O (stereo unspecified) was read as SUMO1-SIM PPI -5, LMPTP inh 2, DNMT1 inh 86*, STEP inh 3, DNMT1 inh conf 2 and Beacon interf 3.
Screening O=C1NC(=Nc2ccc3ccccc3c2)S/C1=C/c1ccco1 returned SUMO1-SIM PPI 3, LMPTP inh 26, DNMT1 inh 67*, Scp1 inh 18, STEP inh 0, DNMT1 inh conf 3 and Beacon interf -2.
`CCOC(=O)c1csc(CCNC(=O)c2ccccc2)n1` gave SUMO1-SIM PPI 3, LMPTP inh -1, DNMT1 inh 6 and STEP inh 1.

Compound activity (PubChem BioAssay)
